ChEMBL document CHEMBL3352316, “Optimization of physicochemical properties and safety profile of novel bacterial topoisomerase type II inhibitors (NBTIs) with activity against Pseudomonas aeruginosa” (Bioorg Med Chem, 2014)

How the values were obtained:
[1] = biological target: Voltage-gated inwardly rectifying potassium channel KCNH2 (Homo sapiens, UniProt Q12809); experiment: Inhibition of human ERG by cell-based patch clamp method
Pseudomonas aeruginosa = experiment: Antimicrobial activity against Pseudomonas aeruginosa PAO1 in neutropenic mouse thigh infection model assessed as log reduction in CFU at 200 mg/kg/day, ip bid q12 regime starting 2 hrs after infection measured 24 hrs post start of treatment relative to control; type: functional; conditions: route intraperitoneal
In short: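 CD-1 mice made neutropenic with intraperitoneal cyclophosphamide 4 days (150 mg/kg) and 1 day (100 mg/kg) before thigh infection with P. aeruginosa PAO1, target inoculum 5 × 10⁵ CFU. Groups of five dosed ip in 5% dextrose with lactic acid pH 5.0. Vehicle-only group included. Thighs removed 24 h after treatment start, weighed, homogenized and plated on tryptic soy agar, 37 °C overnight. Log CFU/g reduction is relative to starting inoculum.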

[2] = AUC(infinity) in neutropenic mouse at 200 mg/kg/day, ip bid of total 12 doses; type: ADME, organism-based; parameters: dose 200 mg/kg/day, time infinity, route intraperitoneal; conditions: plasma
In short: (§1)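 CD-1 mice were made neutropenic with ip cyclophosphamide, 150 mg/kg at day −4 and 100 mg/kg at day −1, then infected in the thigh with P. aeruginosa PAO1. Dosing was ip, bid q12 from 2 h post-infection, in 5% dextrose with lactic acid pH 5.0. Groups of three mice were killed at timed intervals and cardiac-puncture plasma was analysed by LC–MS/MS.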

[3] = AUC(infinity) in neutropenic mouse at 100 mg/kg/day, ip bid of total 12 doses; type: ADME, organism-based; parameters: dose 100 mg/kg/day, time infinity, route intraperitoneal; conditions: plasma; in short: as §1
Cavia porcellus = experiment: Cardiotoxicity in anesthetized guinea pig assessed as change in monophasic action potential duration at 90% repolarization at free drug 86 uM, iv as 17-min infusion; type: toxicity, organism-based; conditions: in vivo
In short: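 Male guinea pigs were anaesthetized with Nembutal, ventilated, vagotomized and given propranolol 0.5 mg/kg iv. MAPD90 was recorded during pacing. Compound in 5% dextrose was infused iv over two 17-min periods: 17 mg/kg at 0.1 mL/kg min, then 51 mg/kg at 0.2 mL/kg min. Blood was sampled at each level, and % change was taken from each animal's time-zero baseline.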

[4] = Ratio of fAUC to MIC in Pseudomonas aeruginosa PAO1 in neutropenic mouse thigh infection model at 150 mg/kg/day, ip bid q12h starting 2 h post infection; conditions: route intraperitoneal
[5] = Partition co-efficient, log D of the compound at pH 7.4 by shake flask method; type: physicochemical; conditions: buffer
In short: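 Shake-flask method with 10 mM phosphate buffer pH 7.4 against n-octanol, shaken 1 h at 1200 rpm to equilibrium. Analysis was by LC/UV with MS confirmation.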

[6] = Fraction unbound in human plasma by LC/MS-MS analysis; type: ADME, cell-free
In short: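 Equilibrium dialysis: 10 µM compound was spiked into human plasma against phosphate buffer and rotated at 37 °C for 16 h. Plasma and buffer concentrations were quantified by LC/MS–MS with a C18 column and ESI MRM detection.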

Sequence of Voltage-gated inwardly rectifying potassium channel KCNH2 (Q12809 whole entry): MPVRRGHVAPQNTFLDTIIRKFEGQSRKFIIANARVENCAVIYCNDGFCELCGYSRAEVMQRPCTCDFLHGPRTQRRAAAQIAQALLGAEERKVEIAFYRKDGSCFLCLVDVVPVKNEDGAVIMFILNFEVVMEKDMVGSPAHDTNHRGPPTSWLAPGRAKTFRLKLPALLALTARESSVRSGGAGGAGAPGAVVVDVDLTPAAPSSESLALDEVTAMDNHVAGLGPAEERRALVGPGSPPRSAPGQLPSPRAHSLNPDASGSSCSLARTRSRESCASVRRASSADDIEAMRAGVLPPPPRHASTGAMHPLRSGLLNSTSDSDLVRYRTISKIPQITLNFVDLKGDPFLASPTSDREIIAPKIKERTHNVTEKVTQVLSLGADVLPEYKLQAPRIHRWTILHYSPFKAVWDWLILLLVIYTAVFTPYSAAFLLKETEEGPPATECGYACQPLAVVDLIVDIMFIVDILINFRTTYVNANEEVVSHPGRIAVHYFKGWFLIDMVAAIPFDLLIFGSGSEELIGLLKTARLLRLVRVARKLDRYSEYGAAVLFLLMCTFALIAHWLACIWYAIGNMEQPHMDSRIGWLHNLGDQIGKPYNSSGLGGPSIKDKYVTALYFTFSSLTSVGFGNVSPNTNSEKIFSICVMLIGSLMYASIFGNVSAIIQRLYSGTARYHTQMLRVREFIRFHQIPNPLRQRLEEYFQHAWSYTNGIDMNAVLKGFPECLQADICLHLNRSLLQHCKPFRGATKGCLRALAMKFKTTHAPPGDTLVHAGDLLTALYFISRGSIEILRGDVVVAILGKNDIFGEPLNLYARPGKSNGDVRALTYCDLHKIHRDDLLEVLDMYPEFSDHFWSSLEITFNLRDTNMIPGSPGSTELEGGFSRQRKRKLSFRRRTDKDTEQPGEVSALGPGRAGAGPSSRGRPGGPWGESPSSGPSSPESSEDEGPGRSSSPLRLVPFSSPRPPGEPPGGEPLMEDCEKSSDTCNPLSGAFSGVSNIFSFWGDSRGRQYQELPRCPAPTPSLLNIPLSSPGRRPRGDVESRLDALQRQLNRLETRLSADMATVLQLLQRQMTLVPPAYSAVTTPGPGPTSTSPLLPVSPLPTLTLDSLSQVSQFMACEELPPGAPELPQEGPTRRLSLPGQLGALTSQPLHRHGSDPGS

AUC(0-inf) [2]: 29900 ng·h/mL | AUC(0-inf) [3]: 14800 ng·h/mL | fAUC/MIC [4]: 16 | logD [5]: -0.32 | fraction unbound [6]: 0.73
Structure (SMILES): N[C@@H](Cn1c(=O)cnc2ccc(F)cc21)[C@H]1CC[C@H](NCc2ncc3c(n2)NC(=O)CO3)CC1
IC50 [1]: > 333 µM | FC (Pseudomonas aeruginosa): 2.5 | Activity (Cavia porcellus): Toxic
